pIC50: −log10 of the molar value.
What was measured:
[1] = biological target: Insulin-like growth factor 1 receptor (Homo sapiens, UniProt P08069); experiment: Inhibition of recombinant IGF1R phosphorylation transfected in mouse embryonic fibroblast
How it was run: (§1)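 Mouse embryonic fibroblasts stably transfected with FLT3 or IGF1-R; 90 min pretreatment with 10 µM staurosporine, compound 90 min at 37 °C. Stimulation with FLT3-ligand 5 min (FLT3) or IGF1 3 min (IGF1-R). Lysates captured on antibody-coated plates; autophosphorylation detected with antiphosphotyrosine PY99.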

[2] = biological target: T1, Receptor-type tyrosine-protein kinase FLT3 (Homo sapiens, UniProt P36888); experiment: Inhibition of recombinant FLT3 phosphorylation transfected in mouse embryonic fibroblast; how it was run: as §1
T1 sequence (P36888 whole entry): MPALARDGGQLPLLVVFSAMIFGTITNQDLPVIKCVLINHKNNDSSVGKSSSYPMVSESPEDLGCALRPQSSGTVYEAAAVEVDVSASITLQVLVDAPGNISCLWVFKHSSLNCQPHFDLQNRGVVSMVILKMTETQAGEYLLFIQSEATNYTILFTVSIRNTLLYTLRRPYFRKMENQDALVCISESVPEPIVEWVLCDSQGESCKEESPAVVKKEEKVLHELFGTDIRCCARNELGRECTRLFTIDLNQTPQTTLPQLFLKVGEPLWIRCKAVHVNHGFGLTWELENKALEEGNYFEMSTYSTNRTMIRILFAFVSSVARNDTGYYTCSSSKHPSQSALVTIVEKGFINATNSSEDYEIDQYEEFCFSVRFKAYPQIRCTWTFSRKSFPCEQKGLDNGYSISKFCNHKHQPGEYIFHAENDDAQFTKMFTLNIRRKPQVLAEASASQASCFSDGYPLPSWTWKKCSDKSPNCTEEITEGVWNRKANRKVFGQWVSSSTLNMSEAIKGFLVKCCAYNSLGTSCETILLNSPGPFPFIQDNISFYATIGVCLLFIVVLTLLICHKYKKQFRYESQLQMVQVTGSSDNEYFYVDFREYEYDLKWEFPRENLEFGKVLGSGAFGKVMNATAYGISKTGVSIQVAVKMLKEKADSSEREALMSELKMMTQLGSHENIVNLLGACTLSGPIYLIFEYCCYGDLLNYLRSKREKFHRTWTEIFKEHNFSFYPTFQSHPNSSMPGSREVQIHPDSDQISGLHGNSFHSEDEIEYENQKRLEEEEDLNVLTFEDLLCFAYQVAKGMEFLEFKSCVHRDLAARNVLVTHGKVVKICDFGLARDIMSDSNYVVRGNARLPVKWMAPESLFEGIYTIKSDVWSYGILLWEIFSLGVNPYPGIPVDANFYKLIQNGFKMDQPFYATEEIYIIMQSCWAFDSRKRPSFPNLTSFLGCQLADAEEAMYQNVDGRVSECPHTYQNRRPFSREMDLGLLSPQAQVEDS

[3] = biological target: Aurora kinase B (Homo sapiens, UniProt Q96GD4); experiment: Inhibition of recombinant Aurora B phosphorylation in human HT29 cells; format: cell-based, HT-29
How it was run: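 HT29 cells pretreated 90 min with 10 µM staurosporine, then compound 90 min at 37 °C, then calyculin A 30 min. Lysates captured on antibody-coated plates; phospho-histone H3 detected with anti-P-His H3 as the Aurora B read-out.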

[4] = biological target: Vascular endothelial growth factor receptor 2 (Homo sapiens, UniProt P35968); experiment: Inhibition of recombinant VEGFR2 phosphorylation in human HUE cells; format: cell-based
How it was run: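 Human endothelial HUE cells pretreated 90 min with 10 µM staurosporine, compound 90 min at 37 °C, then VEGF165 7 min. Lysates captured on antibody-coated plates; VEGF-R2 autophosphorylation detected with antiphosphotyrosine PY99.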

Measured: pIC50

Chain of Insulin-like growth factor 1 receptor (P08069 31-736 limits assumed): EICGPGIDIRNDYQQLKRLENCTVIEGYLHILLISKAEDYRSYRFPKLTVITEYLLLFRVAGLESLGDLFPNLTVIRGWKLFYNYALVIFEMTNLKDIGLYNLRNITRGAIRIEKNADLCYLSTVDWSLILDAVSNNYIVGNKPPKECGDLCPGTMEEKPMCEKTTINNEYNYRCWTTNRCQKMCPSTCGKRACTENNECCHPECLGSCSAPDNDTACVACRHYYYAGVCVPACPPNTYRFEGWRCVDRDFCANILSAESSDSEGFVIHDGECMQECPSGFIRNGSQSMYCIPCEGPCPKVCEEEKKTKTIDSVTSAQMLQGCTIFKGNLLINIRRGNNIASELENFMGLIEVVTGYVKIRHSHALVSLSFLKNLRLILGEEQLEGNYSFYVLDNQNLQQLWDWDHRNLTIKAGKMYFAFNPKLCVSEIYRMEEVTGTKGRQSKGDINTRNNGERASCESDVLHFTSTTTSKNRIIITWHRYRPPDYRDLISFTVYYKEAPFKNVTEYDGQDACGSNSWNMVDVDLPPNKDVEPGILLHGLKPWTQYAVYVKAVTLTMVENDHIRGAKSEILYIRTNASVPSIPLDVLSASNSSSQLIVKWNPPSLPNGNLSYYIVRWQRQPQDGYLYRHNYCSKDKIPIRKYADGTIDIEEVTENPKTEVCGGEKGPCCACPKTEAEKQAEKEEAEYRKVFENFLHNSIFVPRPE
Chain of Insulin-like growth factor 1 receptor (P08069 741-1367 limits assumed): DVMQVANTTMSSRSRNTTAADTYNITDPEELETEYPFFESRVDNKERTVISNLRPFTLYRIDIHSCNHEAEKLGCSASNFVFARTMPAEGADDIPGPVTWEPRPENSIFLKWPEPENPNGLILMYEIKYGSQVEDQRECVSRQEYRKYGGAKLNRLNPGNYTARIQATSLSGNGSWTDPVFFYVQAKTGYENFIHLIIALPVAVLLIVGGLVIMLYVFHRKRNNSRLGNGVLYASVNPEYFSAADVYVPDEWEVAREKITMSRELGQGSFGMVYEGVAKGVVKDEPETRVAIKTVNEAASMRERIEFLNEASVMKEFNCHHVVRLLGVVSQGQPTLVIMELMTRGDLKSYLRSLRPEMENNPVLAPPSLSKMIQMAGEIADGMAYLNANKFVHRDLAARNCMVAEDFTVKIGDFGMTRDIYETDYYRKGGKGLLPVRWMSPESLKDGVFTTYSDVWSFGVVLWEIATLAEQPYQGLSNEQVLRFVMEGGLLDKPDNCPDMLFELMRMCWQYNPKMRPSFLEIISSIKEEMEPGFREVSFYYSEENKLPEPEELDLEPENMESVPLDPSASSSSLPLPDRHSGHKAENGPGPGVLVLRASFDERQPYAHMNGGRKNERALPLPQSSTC
Chain of Aurora kinase B (Q96GD4 whole entry): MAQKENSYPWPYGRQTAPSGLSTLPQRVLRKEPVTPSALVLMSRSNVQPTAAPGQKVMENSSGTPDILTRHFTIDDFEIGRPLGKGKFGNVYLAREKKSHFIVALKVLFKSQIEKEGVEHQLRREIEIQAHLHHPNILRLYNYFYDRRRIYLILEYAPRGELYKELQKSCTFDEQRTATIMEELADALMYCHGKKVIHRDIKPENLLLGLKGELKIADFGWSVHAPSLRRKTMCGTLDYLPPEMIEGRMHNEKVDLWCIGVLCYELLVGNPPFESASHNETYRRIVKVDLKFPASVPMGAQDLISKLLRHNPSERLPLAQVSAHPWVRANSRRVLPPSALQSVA
Chain of Vascular endothelial growth factor receptor 2 (P35968 whole entry): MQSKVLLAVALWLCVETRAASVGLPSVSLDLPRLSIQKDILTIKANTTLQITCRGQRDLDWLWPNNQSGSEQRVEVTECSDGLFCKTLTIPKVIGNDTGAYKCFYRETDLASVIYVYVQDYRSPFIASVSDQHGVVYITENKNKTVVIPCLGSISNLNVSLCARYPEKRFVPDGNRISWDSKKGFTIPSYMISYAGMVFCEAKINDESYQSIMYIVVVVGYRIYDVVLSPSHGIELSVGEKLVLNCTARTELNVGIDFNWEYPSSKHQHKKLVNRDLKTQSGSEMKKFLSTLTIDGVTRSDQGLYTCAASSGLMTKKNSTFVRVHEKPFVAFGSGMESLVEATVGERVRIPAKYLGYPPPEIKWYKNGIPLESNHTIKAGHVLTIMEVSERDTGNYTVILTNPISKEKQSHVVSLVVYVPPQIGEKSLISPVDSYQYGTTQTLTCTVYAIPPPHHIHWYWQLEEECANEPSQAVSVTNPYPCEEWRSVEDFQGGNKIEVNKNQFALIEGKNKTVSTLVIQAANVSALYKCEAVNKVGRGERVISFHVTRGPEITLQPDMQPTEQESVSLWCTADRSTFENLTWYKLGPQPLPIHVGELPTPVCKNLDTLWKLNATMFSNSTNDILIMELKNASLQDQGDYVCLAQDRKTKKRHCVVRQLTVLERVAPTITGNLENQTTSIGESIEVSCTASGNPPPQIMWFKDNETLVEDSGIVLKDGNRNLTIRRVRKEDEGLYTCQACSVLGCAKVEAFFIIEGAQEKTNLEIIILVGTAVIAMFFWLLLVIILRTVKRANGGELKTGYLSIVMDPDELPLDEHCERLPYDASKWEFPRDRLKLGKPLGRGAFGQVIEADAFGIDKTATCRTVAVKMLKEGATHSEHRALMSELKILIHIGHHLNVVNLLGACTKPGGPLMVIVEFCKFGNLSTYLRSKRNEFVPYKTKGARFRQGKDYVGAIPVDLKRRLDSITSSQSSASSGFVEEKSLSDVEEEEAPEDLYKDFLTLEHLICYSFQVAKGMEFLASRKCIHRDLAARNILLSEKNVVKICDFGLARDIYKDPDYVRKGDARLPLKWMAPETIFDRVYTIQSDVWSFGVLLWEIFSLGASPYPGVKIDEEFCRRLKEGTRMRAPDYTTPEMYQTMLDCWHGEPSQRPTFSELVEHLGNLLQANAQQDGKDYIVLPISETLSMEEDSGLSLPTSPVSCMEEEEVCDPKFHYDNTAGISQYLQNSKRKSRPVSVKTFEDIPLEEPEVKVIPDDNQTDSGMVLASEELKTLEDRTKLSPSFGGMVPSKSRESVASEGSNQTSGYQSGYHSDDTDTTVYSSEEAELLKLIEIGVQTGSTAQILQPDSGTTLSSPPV

Cc1cc(O)cc2oc(=O)c3c(O)cc(O)cc3c12 [ALTERNARIOL]
5.41: [1] | [2] | [3] | [4]

— ChEMBL document CHEMBL1157406, “Cytotoxic metabolites from the fungal endophyte Alternaria sp. and their subsequent detection in its host plant Polygonum senegalense” (J Nat Prod, 2008)
